Here are results for 13 molecules from ChEMBL document CHEMBL1212851, “Baculiferins A-O, O-sulfated pyrrole alkaloids with anti-HIV-1 activity, from the Chinese marine sponge Iotrochota baculifera” (Bioorg Med Chem, 2010).

One test deals with A2780. The experiment in a line: Cytotoxicity against human A2780 cells. The format is functional, cell-based.
Test [1] relates to Human immunodeficiency virus 1. The experiment in a line: Binding affinity to HIV1 recombinant Vif at 20 ug/ml. The gist of the method: (§1)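 Recombinant gp41, Vif or APOBEC3G each immobilized on a CM5 sensor chip in a separate flow cell. Binding monitored by surface plasmon resonance on a BIAcore instrument.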
Another test has as its system BGC-823. The test can be described thus: Cytotoxicity against human BGC823 cells. Type of test: functional, cell-based.
The test system of a further test is A549. The experiment in a line: Cytotoxicity against human A549 cells. Type of test: functional, cell-based.
In test [2] the target is DNA dC->dU-editing enzyme APOBEC-3G (Homo sapiens) (UniProt Q9HC16). The experiment in a line: Binding affinity to human recombinant APOBEC3G at 20 ug/ml. The gist of the method:
as §1

The subject of a further test is HCT-8. The experiment in a line: Cytotoxicity against human HCT8 cells. The format is functional, cell-based. Conditions: for IC50: pooled result: one value given for 4 cell lines, strains, targets or settings.
For test [3], the system named is Human immunodeficiency virus 1. The experiment in a line: Binding affinity to HIV1 recombinant gp41 at 20 ug/ml. The gist of the method:
as §1

In another test the test system is Bel-7402. The test can be described thus: Cytotoxicity against human Bel7402 cells. The format is functional, cell-based.
Test [4] concerns Human immunodeficiency virus 1. The test can be described thus: Antiviral activity against HIV1 infected in human HEK293 cells assessed as inhibition of viral replication. Type of test: functional, organism-based. The gist of the method: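 VSVG-pseudotyped HIV-luc virus system in HEK-293 cells, used to assess inhibition of HIV-1 replication.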
In test [5] the test system is Candida albicans. The experiment in a line: Effect on brefeldin A MIC against Candida albicans isolate GU4 in presence of 30 uM compound by two fold dilution method.
Test [6] concerns Candida albicans. The experiment in a line: Multidrug reversal activity in Candida albicans isolate GU5 assessed as brefeldin A MIC in presence of 30 uM compound expressing CDR1 and CDR2 by two fold dilution method.
In test [7] the test system is Human immunodeficiency virus 1. The test can be described thus: Antiviral activity against HIV1 3B infected in human MT4 cells after 5 days by p24 antigen detection assay. The format is functional, organism-based. Conditions: Human immunodeficiency virus 1, 3B, MT4, 120 h. The gist of the method:
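MT-4 cells infected with 10000 TCID50 HIV-1 IIIB for 2 h at 37 °C, washed, then plated at 5 × 10^4 cells per well. Compounds added from 250 µg/mL in fivefold serial dilutions, five dilutions with four replicates each. Cultures held 5 d at 37 °C in 5% CO2. On day 3 half the supernatant was replaced with fresh compound or medium. On day 5 supernatant p24 measured, inhibition computed relative to virus control, and IC50 taken by linear regression.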

Test [8] relates to Human immunodeficiency virus 1. The experiment in a line: Antiviral activity against HIV1 3B infected in human MAGI cells after 40 to 48 hrs assessed as inhibition of viral life cycle. Type of test: functional, organism-based. The note with it: Human immunodeficiency virus 1, 3B. The gist of the method: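 HeLa-CD4-LTR-β-gal (MAGI) indicator cells plated at 6000 per well and infected with 2000 TCID50 HIV-1 IIIB. Compounds added in fourfold serial dilutions, five dilutions with four replicates each, at a final top concentration of half the 200 µg/mL stock dilution. Cells incubated 40–48 h at 37 °C in 5% CO2, then fixed, stained, and blue cells counted by microscopy. Single-round infection.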

≈ marks a conversion by molar mass, not a printed value. Calls of active or inactive are those of the source. The rule behind the calls is not given here. A value given as a limit tells only on which side of the number the result lay.

Sequence of DNA dC->dU-editing enzyme APOBEC-3G (Homo sapiens) (Q9HC16 whole entry): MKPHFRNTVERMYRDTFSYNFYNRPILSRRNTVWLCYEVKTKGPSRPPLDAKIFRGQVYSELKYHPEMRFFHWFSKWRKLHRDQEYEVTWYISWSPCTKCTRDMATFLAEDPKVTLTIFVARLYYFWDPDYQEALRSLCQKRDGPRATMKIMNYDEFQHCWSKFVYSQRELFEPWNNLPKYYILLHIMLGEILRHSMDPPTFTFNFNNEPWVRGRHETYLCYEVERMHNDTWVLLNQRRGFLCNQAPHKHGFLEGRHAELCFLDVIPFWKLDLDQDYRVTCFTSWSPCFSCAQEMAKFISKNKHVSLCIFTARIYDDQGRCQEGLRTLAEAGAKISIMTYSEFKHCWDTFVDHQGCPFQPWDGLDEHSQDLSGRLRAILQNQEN

Turning to `O=C1C(c2ccc(O)c(O)c2)=C2C(=C(c3ccc(O)c(O)c3)C(=O)N2CCc2ccc(OS(=O)(=O)O)cc2)c2cc(O)c(O)cc21`, the result (in the test with A2780; in the test on BGC-823; in the test with A549; in the test on HCT-8; in the test on Bel-7402; in test [4]) was inactive. The RU worked out at 529 pg/mm2 in test [1], 765 pg/mm2 in test [2] and 1490 pg/mm2 in test [3].
As for `O=C1C(c2ccc(O)c(O)c2)=C2C(=C(c3ccc(OS(=O)(=O)O)c(O)c3)C(=O)N2CCc2ccc(O)cc2)c2cc(O)c(O)cc21`, the outcome (in the test with A2780; with BGC-823; with A549; in the test with HCT-8; with Bel-7402; in [4]) was inactive. Besides, the RU in [1] was 638 pg/mm2; in test [3], 1350 pg/mm2.
Take `O=c1oc2cc(O)c(O)cc2c2c1[nH]c1c(=O)oc3cc(O)c(O)cc3c12`: the result (in the test on A2780; in the test with BGC-823; in the test on A549; in the test on HCT-8; with Bel-7402; in [4]) was inactive. For the same molecule, the RU in [1] turned out to be 11.7 pg/mm2.
What is called MIC is the least concentration at which growth counts as inhibited. Usually IC50 stands for the midpoint of a concentration-inhibition curve. As for `O=C1C(c2ccc(O)c(O)c2)=c2c(c3c(n2CCc2ccc(O)cc2)=C(c2ccc(O)c(O)c2)C(=O)c2cc(O)c(OS(=O)(=O)O)cc2-3)-c2cc(O)c(O)cc21` [BACULIFERIN A], the MIC with Candida albicans [5] worked out at 12.5 µg/mL; in the test with Candida albicans [6] it was 50 µg/mL. In addition, the outcome (in the test with A2780; with BGC-823; in the test on A549; in the test on HCT-8; in the test on Bel-7402; in [4]) was inactive. For the same molecule, the RU was 111 pg/mm2 in test [1], 171 pg/mm2 in test [2] and 17.1 pg/mm2 in [3]. For the same molecule, the IC50 in test [7] was found to be 7.6 µg/mL (≈ 9.77 µM); in [8], 3.7 µg/mL (≈ 4.76 µM).
In the case of `O=C1C(c2ccc(O)c(OS(=O)(=O)O)c2)=c2c(c3c(n2CCc2ccc(O)cc2)=C(c2ccc(O)c(OS(=O)(=O)O)c2)C(=O)c2cc(O)c(O)cc2-3)-c2cc(O)c(O)cc21` [BACULIFERIN C], the outcome (in the test on A2780; in the test on BGC-823; in the test on A549; in the test with HCT-8; with Bel-7402; in test [4]) was inactive. In addition, the RU turned out to be 296 pg/mm2 in test [1], 886 pg/mm2 in [2] and 116 pg/mm2 in [3]. Moreover, the IC50 came out at 8.4 µg/mL (≈ 9.79 µM) in [7] and 1.2 µg/mL (≈ 1.4 µM) in test [8].
Consider `O=C1C(c2ccc(O)c(O)c2)=c2c(c3c(n2CCc2ccc(O)cc2)=C(c2ccc(O)c(O)c2)C(=O)c2cc(O)c(OS(=O)(=O)O)cc2-3)-c2cc(OS(=O)(=O)O)c(O)cc21` [BACULIFERIN D], for which the minimal inhibitory concentration (MIC) was 12.5 µg/mL in the test on Candida albicans [5] and 50 µg/mL in the test on Candida albicans [6]. Besides, the result (in the test on A2780; with BGC-823; in the test on A549; with HCT-8; in the test on Bel-7402; in test [4]) was inactive.
For the molecule `O=C1C(c2ccc(O)c(OS(=O)(=O)O)c2)=c2c(c3c(n2CCc2ccc(O)cc2)=C(c2ccc(O)c(OS(=O)(=O)O)c2)C(=O)c2cc(O)c(OS(=O)(=O)O)cc2-3)-c2cc(O)c(O)cc21` [BACULIFERIN G], the 50% inhibitory concentration (IC50) is 19.7 µM with A2780, 3.2 µg/mL (≈ 3.41 µM) in test [7], 19.7 µM with HCT-8 and 4.4 µg/mL (≈ 4.69 µM) in test [8]. Further, the RU is 447 pg/mm2 in [1], 572 pg/mm2 in [2] and 125 pg/mm2 in test [3]. Besides, the result in test [4] was inactive.
Take `O=C1C(c2ccc(O)c(O)c2)=c2c(c3c(n2CCc2ccc(O)cc2)=C(c2ccc(O)c(OS(=O)(=O)O)c2)C(=O)c2cc(O)c(OS(=O)(=O)O)cc2-3)-c2cc(OS(=O)(=O)O)c(O)cc21` [BACULIFERIN H]: the outcome (in the test on A2780; in the test on BGC-823; with A549; in the test on HCT-8; in the test with Bel-7402; in test [4]) was inactive. The RU in test [1] came to 259 pg/mm2; in test [2], 578 pg/mm2; in test [3], 76.2 pg/mm2. Besides, the 50% inhibitory concentration (IC50) in test [7] is 1.4 µg/mL (≈ 1.49 µM); in [8], 1.3 µg/mL (≈ 1.39 µM).
Consider `O=C1C(c2ccc(O)c(O)c2)=C2C(=C(c3ccc(O)c(O)c3)C(=O)N2CCc2ccc(O)cc2)c2cc(O)c(O)cc21` [BACULIFERIN K], for which the result (in the test on A2780; in the test with BGC-823; in the test with A549; with HCT-8; with Bel-7402; in test [4]) was inactive. Moreover, the RU is 448 pg/mm2 in [1] and 523 pg/mm2 in test [3]. Further, the IC50 in test [7] was 5.5 µg/mL (≈ 9.73 µM); in test [8], below 0.4 µg/mL.
On to `O=C(O)Cn1c2c(c3c1=C(c1ccc(O)c(O)c1)C(=O)c1cc(O)c(O)cc1-3)-c1cc(O)c(O)cc1C(=O)C=2c1ccc(O)c(O)c1` [BACULIFERIN L], for which the result (in the test with A2780; with BGC-823; in the test on A549; in the test with HCT-8; with Bel-7402; in test [4]) was inactive. The RU was determined as 1980 pg/mm2 in test [1], 2170 pg/mm2 in test [2] and 469 pg/mm2 in [3]. Besides, the IC50 came to 7 µg/mL (≈ 11 µM) in [7] and 4.1 µg/mL (≈ 6.45 µM) in [8].
As for `O=C(O)Cn1c2c(c3c1=C(c1ccc(O)c(O)c1)C(=O)c1cc(O)c(OS(=O)(=O)O)cc1-3)-c1cc(O)c(O)cc1C(=O)C=2c1ccc(O)c(O)c1` [BACULIFERIN M], the MIC in the test on Candida albicans [5] was 12.5 µg/mL; in the test with Candida albicans [6], 50 µg/mL. Moreover, the outcome (in the test with A2780; in test [4]) was inactive. Moreover, the RU was found to be 1900 pg/mm2 in test [1], 2460 pg/mm2 in test [2] and 380 pg/mm2 in [3]. The IC50 in [7] stood at 5 µg/mL (≈ 6.99 µM); with HCT-8, 65.8 µM; in [8], 0.2 µg/mL (≈ 0.279 µM).
In the case of `O=C(O)CN1C(=O)C(c2ccc(O)c(O)c2)=C2C1=C(c1ccc(O)c(O)c1)C(=O)c1cc(O)c(O)cc12` [BACULIFERIN N], the result (in the test on A2780; in the test with BGC-823; in the test with A549; with HCT-8; in the test with Bel-7402; in [4]) was inactive. In addition, the RU in test [1] worked out at 597 pg/mm2; in [3] it was 953 pg/mm2. For the same molecule, the values for the 50% inhibitory concentration (IC50) in test [7] and in test [8] were 4.4 µg/mL (≈ 8.74 µM) and below 0.1 µg/mL, respectively.
With `O=c1oc2cc(O)c(O)cc2c2c1[nH]c1c(=O)oc3cc(O)c(OS(=O)(=O)O)cc3c12` [BACULIFERIN O], the result (with A2780; in [4]) was inactive. Also, the IC50 in the test with HCT-8 was determined as 33.1 µM.
